# According to publication PMC4203516 (Autophagy, 2014):
# Entries after “also recorded” stand apart in the source; their conditions may differ.
# Experiment: Phase I dose escalation: adverse events and dose-limiting toxicities
# Type: in vivo, human
# Outline: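 Open-label, single-institution 3 + 3 escalation. IV temsirolimus 25 mg weekly was infused over 30 min after IV diphenhydramine 25–50 mg premedication. A 1-wk temsirolimus-alone run-in preceded daily oral HCQ (200, 400, 800, 1200 mg), split ≥6 h apart above 200 mg. Cycles lasted 4 wk. The DLT window was the first 6 wk, later 5 wk. Toxicity-evaluable patients took ≥1 HCQ dose. Blood counts were weekly, then every 2 wk.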
# [1] = Total, all HCQ doses + TEM 25 mg weekly, N=39
# [2] = daily HCQ 200 mg + TEM 25 mg weekly, N=11
# [3] = daily HCQ 400 mg + TEM 25 mg weekly, N=3
# [4] = daily HCQ 800 mg + TEM 25 mg weekly, N=9
# [5] = daily HCQ 1200 mg + TEM 25 mg weekly, N=16
compound,measurement,setting,value
"CCN(CCO)CCCC(C)Nc1ccnc2cc(Cl)ccc12 (centres unmarked) [HCQ, hydroxychloroquine]","Anal fissure G1–2, %",[1],5%
same,"Anal fissure G1–2, patients",[1],2
same,"Anemia G1–2, patients",[1],4
same,"Anemia G3–4, patients",[1],4
same,"Anorexia G1–2, %",[1],41%
same,"Anorexia G1–2, patients",[1],16
same,"Anorexia G3–4, %",[1],8%
same,"Anorexia G3–4, patients",[1],3
same,"Constipation G1–2, %",[1],13%
same,"Constipation G1–2, patients",[1],5
same,"Diarrhea G1–2, patients",[1],7
same,"Dizziness G1–2, %",[1],5%
same,"Dizziness G1–2, patients",[1],2
same,"Dysguesia G1–2, patients",[1],2
same,"Dysguesia G3–4, patients",[1],1
same,"Elevated creatinine G1–2, patients",[1],2
same,"Elevated creatinine G3–4, patients",[1],1
same,"Fatigue G1–2, patients",[1],19
same,"Fatigue G3–4, patients",[1],3
same,"Lymphopenia G1–2, %",[1],31%
same,"Lymphopenia G3–4, %",[1],3%
same,"Lymphopenia G3–4, patients",[1],1
same,"Nausea G1–2, patients",[1],13
same,"Nausea G3–4, %",[1],15%
same,"Nausea G3–4, patients",[1],6
same,"Neutropenia G1–2, %",[1],3%
same,"Neutropenia G1–2, patients",[1],1
same,"Poor wound healing G1–2, patients",[1],2
same,"Rash G1–2, patients",[1],15
same,"Stomatitis G1–2, patients",[1],16
same,"Thrombocytopenia G1–2, %",[1],21%
same,"Thrombocytopenia G1–2, patients",[1],8
same,"Thrombocytopenia G3–4, %",[1],3%
same,"Thrombocytopenia G3–4, patients",[1],1
same,"Vitiligo G1–2, %",[1],5%
same,"Vitiligo G1–2, patients",[1],2
same,"Weight loss G1–2, %",[1],18%
same,"Weight loss G1–2, patients",[1],7
same,"Anemia G1–2, %",[2],9%
same,"Anemia G1–2, patients",[2],1
same,"Anemia G3–4, %",[2],9%
same,"Anemia G3–4, patients",[2],1
same,"Anorexia G1–2, %",[2],36%
same,"Anorexia G1–2, patients",[2],4
same,"Diarrhea G1–2, patients",[2],3
same,"Fatigue G1–2, patients",[2],5
same,"Lymphopenia G1–2, %",[2],45%
same,"Lymphopenia G1–2, patients",[2],5
same,"Nausea G1–2, patients",[2],4
same,"Nausea G3–4, patients",[2],1
same,"Neutropenia G1–2, patients",[2],1
same,"Rash G1–2, patients",[2],3
same,"Stomatitis G1–2, patients",[2],4
same,"Thrombocytopenia G1–2, %",[2],36%
same,"Thrombocytopenia G1–2, patients",[2],4
same,"Thrombocytopenia G3–4, %",[2],9%
same,"Thrombocytopenia G3–4, patients",[2],1
same,"Weight loss G1–2, %",[2],18%
same,"Weight loss G1–2, patients",[2],2
same,"Anemia G1–2, %",[3],33%
same,"Anemia G1–2, patients",[3],1
same,"Anemia G3–4, %",[3],33%
same,"Anemia G3–4, patients",[3],1
same,"Anorexia G1–2, %",[3],33%
same,"Anorexia G1–2, patients",[3],1
same,"Diarrhea G1–2, %",[3],33%
same,"Diarrhea G1–2, patients",[3],1
same,"Fatigue G1–2, %",[3],67%
same,"Fatigue G1–2, patients",[3],2
same,"Lymphopenia G1–2, %",[3],33%
same,"Lymphopenia G1–2, patients",[3],1
same,"Rash G1–2, patients",[3],1
same,"Stomatitis G1–2, patients",[3],1
same,"Weight loss G1–2, %",[3],67%
same,"Weight loss G1–2, patients",[3],2
same,"Anal fissure G1–2, %",[4],11%
same,"Anal fissure G1–2, patients",[4],1
same,"Anemia G1–2, %",[4],22%
same,"Anemia G1–2, patients",[4],2
same,"Anemia G3–4, patients",[4],1
same,"Anorexia G1–2, %",[4],56%
same,"Anorexia G1–2, patients",[4],5
same,"Anorexia G3–4, %",[4],11%
same,"Anorexia G3–4, patients",[4],1
same,"Constipation G1–2, %",[4],11%
same,"Constipation G1–2, patients",[4],1
same,"Diarrhea G1–2, %",[4],11%
same,"Diarrhea G1–2, patients",[4],1
same,"Fatigue G1–2, patients",[4],2
same,"Fatigue G3–4, patients",[4],2
same,"Lymphopenia G1–2, %",[4],33%
same,"Lymphopenia G1–2, patients",[4],3
same,"Nausea G1–2, patients",[4],4
same,"Nausea G3–4, patients",[4],1
same,"Rash G1–2, patients",[4],2
same,"Stomatitis G1–2, patients",[4],4
same,"Thrombocytopenia G1–2, %",[4],22%
same,"Thrombocytopenia G1–2, patients",[4],2
same,"Weight loss G1–2, patients",[4],1
same,"Anal fissure G1–2, %",[5],6%
same,"Anal fissure G1–2, patients",[5],1
same,"Anemia G3–4, %",[5],6%
same,"Anemia G3–4, patients",[5],1
same,"Anorexia G1–2, %",[5],38%
same,"Anorexia G1–2, patients",[5],6
same,"Anorexia G3–4, %",[5],13%
same,"Anorexia G3–4, patients",[5],2
same,"Constipation G1–2, patients",[5],4
same,"Diarrhea G1–2, %",[5],13%
same,"Diarrhea G1–2, patients",[5],2
same,"Dizziness G1–2, %",[5],13%
same,"Dizziness G1–2, patients",[5],2
same,"Dysguesia G1–2, patients",[5],2
same,"Dysguesia G3–4, patients",[5],1
same,"Elevated creatinine G1–2, patients",[5],2
same,"Elevated creatinine G3–4, patients",[5],1
same,"Fatigue G1–2, patients",[5],10
same,"Fatigue G3–4, patients",[5],1
same,"Lymphopenia G1–2, %",[5],38%
same,"Lymphopenia G1–2, patients",[5],6
same,"Lymphopenia G3–4, %",[5],6%
same,"Lymphopenia G3–4, patients",[5],1
same,"Nausea G1–2, patients",[5],5
same,"Nausea G3–4, %",[5],25%
same,"Nausea G3–4, patients",[5],4
same,"Poor wound healing G1–2, patients",[5],2
same,"Rash G1–2, patients",[5],9
same,"Stomatitis G1–2, patients",[5],7
same,"Thrombocytopenia G1–2, %",[5],13%
same,"Thrombocytopenia G1–2, patients",[5],2
same,"Vitiligo G1–2, patients",[5],2
same,"Weight loss G1–2, %",[5],13%
same,"Weight loss G1–2, patients",[5],2
same,Grade 3 pulmonary tumor abscess,"head and neck cancer patient with history of aspiration, cycle 3",One patient
same,Recommended phase II dose of HCQ,in combination with TEM 25 mg weekly,600 mg twice daily
same,Maximum tolerated dose (MTD) of HCQ,"in combination with TEM 25 mg weekly, up to 1200 mg/d",not reached; also recorded: not defined
same,Grade 4 cholangitis and sepsis during tumor regression,"melanoma patient with large gall bladder metastases, cohort not stated",One patient
